Source: ChEMBL document CHEMBL5724801, “EUbOPEN Chemogenomics Library - Multiplex” (2024)
Several values for one entry are separate records, joined by “and”; a condition that tells them apart may be missing. Equal values may be shown once.

Legend:
Fibroblast = test: Multiplex assay against human fibroblast; assay type: toxicity, cell-based
Summary of the method: (§1)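 Live cells carried four stains from seeding: Hoechst33342, BioTracker Green Microtubule Cytoskeleton Dye, MitoTracker Red and Annexin V Alexa Fluor 680. They were imaged on a CQ1 microscope at 37°C and 5% CO2 after compound addition. Using CellPathfinder machine-learning gating, cells were split into Hoechst high-intensity objects or normal cells, normal cells into healthy, pyknosed or fragmented nuclei, and pyknosed cells into mitotic or apoptotic; tubulin, mitochondrial-mass and membrane-permeability phenotypes are per cents of healthy-nucleus cells.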

U2OS = test: Multiplex assay against U2OS; assay type: toxicity, cell-based; details: human; summary of the method: as §1
[1] = 12 h, 1 µM, compound concentration 1 uM
[2] = 12 h, 10 µM, compound concentration 10 uM
[3] = 24 h, 1 µM, compound concentration 1 uM
[4] = 24 h, 10 µM, compound concentration 10 uM
[5] = 48 h, 1 µM, compound concentration 1 uM
[6] = 48 h, 10 µM, compound concentration 10 uM

## COC[C@@H](c1ccc(C(F)(F)F)cc1)N1CCN(C2(C)CCN(C(=O)c3c(C)ncnc3C)CC2)C[C@@H]1C.O=C(O)/C=C\C(=O)O [VICRIVIROC MALEATE]
Fibroblast; [1]
  Population Apoptotic (%): 36%
  Population Fragmented Nuclei (%): 23%
  Population Healthy Nuclei (%): 53% and 51%
  Population Hoechst High Intensity Objects (%): 4%
  Population Membrane Permeable-Phenotype (%): 2% and 5%
  Population Mitochondria Different-Phenotype (%): 11% and 13%
  Population Mitotic Cells (%): 63%
  Population Normal (%): 95%
  Population Pyknosed Nuclei (%): 22% and 25%
  Population Tubulin-Different-Phenotype (%): 16% and 41%
  Total Cell Count: 138 and 190
Fibroblast; [2]
  Population Apoptotic (%): 58% and 33%
  Population Fragmented Nuclei (%): 26% and 48%
  Population Healthy Nuclei (%): 59% and 33%
  Population Hoechst High Intensity Objects (%): 17% and 20%
  Population Membrane Permeable-Phenotype (%): 2% and 12%
  Population Mitochondria Different-Phenotype (%): 4%
  Population Mitotic Cells (%): 41% and 66%
  Population Normal (%): 82% and 79%
  Population Pyknosed Nuclei (%): 14% and 18%
  Population Tubulin-Different-Phenotype (%): 45% and 67%
  Total Cell Count: 208 and 186
Fibroblast; [3]
  Population Apoptotic (%): 66% and 30%
  Population Fragmented Nuclei (%): 21% and 28%
  Population Healthy Nuclei (%): 57% and 50%
  Population Hoechst High Intensity Objects (%): 3%
  Population Membrane Permeable-Phenotype (%): 1% and 8%
  Population Mitochondria Different-Phenotype (%): 7% and 20%
  Population Mitotic Cells (%): 33% and 69%
  Population Normal (%): 96%
  Population Pyknosed Nuclei (%): 20% and 21%
  Population Tubulin-Different-Phenotype (%): 18% and 41%
  Total Cell Count: 138 and 204
Fibroblast; [4]
  Population Apoptotic (%): 73% and 42%
  Population Fragmented Nuclei (%): 23% and 46%
  Population Healthy Nuclei (%): 64% and 39%
  Population Hoechst High Intensity Objects (%): 12% and 21%
  Population Membrane Permeable-Phenotype (%): 0% and 8%
  Population Mitochondria Different-Phenotype (%): 5% and 12%
  Population Mitotic Cells (%): 26% and 57%
  Population Normal (%): 87% and 78%
  Population Pyknosed Nuclei (%): 11% and 14%
  Population Tubulin-Different-Phenotype (%): 42% and 60%
  Total Cell Count: 196 and 183
Fibroblast; [5]
  Population Apoptotic (%): 59% and 53%
  Population Fragmented Nuclei (%): 21% and 33%
  Population Healthy Nuclei (%): 56% and 50%
  Population Hoechst High Intensity Objects (%): 3% and 5%
  Population Membrane Permeable-Phenotype (%): 0% and 9%
  Population Mitochondria Different-Phenotype (%): 7% and 19%
  Population Mitotic Cells (%): 40% and 46%
  Population Normal (%): 96% and 95%
  Population Pyknosed Nuclei (%): 21% and 15%
  Population Tubulin-Different-Phenotype (%): 34% and 58%
  Total Cell Count: 127 and 180
Fibroblast; [6]
  Population Apoptotic (%): 73% and 53%
  Population Fragmented Nuclei (%): 23% and 54%
  Population Healthy Nuclei (%): 65% and 35%
  Population Hoechst High Intensity Objects (%): 14% and 20%
  Population Membrane Permeable-Phenotype (%): 0% and 9%
  Population Mitochondria Different-Phenotype (%): 5% and 10%
  Population Mitotic Cells (%): 26% and 46%
  Population Normal (%): 85% and 79%
  Population Pyknosed Nuclei (%): 10% and 9%
  Population Tubulin-Different-Phenotype (%): 48% and 61%
  Total Cell Count: 206 and 193
U2OS; [1]
  Population Apoptotic (%): 82% and 81%
  Population Fragmented Nuclei (%): 34% and 21%
  Population Healthy Nuclei (%): 54% and 67%
  Population Hoechst High Intensity Objects (%): 4% and 2%
  Population Membrane Permeable-Phenotype (%): 8% and 11%
  Population Mitochondria Different-Phenotype (%): 4% and 14%
  Population Mitotic Cells (%): 17% and 18%
  Population Normal (%): 95% and 97%
  Population Pyknosed Nuclei (%): 11% and 10%
  Population Tubulin-Different-Phenotype (%): 3% and 7%
  Total Cell Count: 261 and 105
U2OS; [2]
  Population Apoptotic (%): 86% and 33%
  Population Fragmented Nuclei (%): 26% and 28%
  Population Healthy Nuclei (%): 65%
  Population Hoechst High Intensity Objects (%): 1% and 2%
  Population Membrane Permeable-Phenotype (%): 13% and 5%
  Population Mitochondria Different-Phenotype (%): 3% and 6%
  Population Normal (%): 98% and 97%
  Population Pyknosed Nuclei (%): 8% and 6%
  Population Tubulin-Different-Phenotype (%): 3% and 6%
  Total Cell Count: 270 and 91
U2OS; [3]
  Population Apoptotic (%): 77% and 93%
  Population Fragmented Nuclei (%): 25% and 20%
  Population Healthy Nuclei (%): 67% and 64%
  Population Hoechst High Intensity Objects (%): 3% and 4%
  Population Membrane Permeable-Phenotype (%): 5% and 10%
  Population Normal (%): 96% and 95%
  Population Pyknosed Nuclei (%): 7% and 15%
  Population Tubulin-Different-Phenotype (%): 2% and 10%
